Assay [1] has as its system Staphylococcus aureus. The assay can be described thus: Antibacterial activity against methicillin-resistant Staphylococcus aureus LAC JE2 after 24 hrs by broth microdilution assay. The format is functional. Particulars: LAC JE2, 24 h. The method in brief: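 Broth microdilution per ASM Clinical Microbiology Procedures Handbook (3rd ed.). Compound stock at pH 7, serial 2-fold dilutions in cation-adjusted Mueller Hinton II broth with 5% DMSO. Inoculum from direct colony suspension at 0.5 McFarland, 10 ul per well. Static incubation at 37°C for 24 h. MIC is the lowest concentration with no visible growth. Vancomycin positive control, medium-only negative control.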

Assay [2] deals with Staphylococcus aureus. The assay can be described thus: Antibacterial activity against methicillin-resistant Staphylococcus aureus after 24 hrs by broth microdilution assay.
The species named for assay [3] is Equus caballus. The assay can be described thus: Induction of equine heart cytochrome-c reduction at 25 to 100 uM measured for 900 sec at 30 sec time interval in presence of NADPH by photospectrometric method. The format is functional. In short, it runs like this: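 Compound stock 10 mM in 95% DMSO/5% 0.1 M NaOH, diluted in DPBS to 200 μM and serially diluted, keeping 5% DMSO/NaOH. NADPH 100 μM, then cytochrome c 20 μM added. Absorbance at 550 nm read, with 700 nm as baseline correction. Controls: cyt-c alone, cyt-c plus NADPH, and buffer alone.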

Assay [4] relates to Staphylococcus aureus. The assay can be described thus: Induction of membrane disruption in methicillin-resistant Staphylococcus aureus LAC JE2 at 1 to 10 times MIC by propidium iodide staining based confocal microscopic method. It counts as functional.
Assay [5] in a line: Induction of ROS generation at 0.11 to 0.55 mM measured for 500 sec at 30 sec time interval in presence of NADPH by ABDA staining based photospectrometric method. The method in brief: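 Compound 10 mM in 95% DMSO/5% 0.1 M NaOH, serially diluted keeping 5% DMSO/NaOH in DPBS. NADPH 100 μM and ABDA 5 μM final added. Superoxide followed as ABDA decay at 479 nm. Triplicate per concentration. Controls: ABDA alone in buffer, and buffer alone.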

Assay [6] is described as follows: Induction of ROS generation by HPF staining based flow cytometry.
The test system of assay [7] is Staphylococcus aureus. Nature of the assay: Induction of membrane disruption in methicillin-resistant Staphylococcus aureus LAC JE2 at 1 to 10 times MIC measured at 15 mins interval for 4 hrs by propidium iodide staining based fluorescence assay. It counts as functional. The method in brief:
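S. aureus JE2 resuspended in PBS to OD600 1.0 and treated with 1X, 2X or 10X MIC. Propidium iodide fluorescence (RFU) read in a plate reader every 15 min for 4 h.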

Assay [8] deals with HaCaT. The assay can be described thus: Cytotoxicity against human HaCaT cells assessed as reduction in cell viability by CellTiter blue assay. It counts as cell-based. The method in brief: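 HaCaT keratinocytes. Compound dissolved in 2:3 NaOH (0.01 M)/DMSO, diluted in DMEM with 10% FBS and 1% penicillin-streptomycin to 4 mM top concentration (3% DMSO), then serially diluted in DMEM. Viability read by CellTiter-Blue, following resazurin absorbance change on a spectrophotometer. Absorbance plotted against concentration and IC50 calculated.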
(Alamar Blue is a resazurin reagent that responds to reducing activity.)

The test system of assay [9] is Staphylococcus aureus. The assay can be described thus: Bacteriostatic activity against methicillin-resistant Staphylococcus aureus LAC JE2 at 10 times MIC by serial dilution method. It counts as functional. In short, it runs like this:
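Overnight culture diluted 1:1000 into fresh CAMHB and grown 2 h at 37°C with agitation. 1-ml aliquots then treated with 10X MIC of compound. Samples taken every 2 h, and viability counted by serial dilution and plating on tryptic soy agar.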

Converted amounts (≈) assume the structure as drawn. The source made the active and inactive calls. No cut-off for these calls is given here.

This passage reports MIC, Activity and IC50 results from ChEMBL document CHEMBL4041494, “Simple synthesis of endophenazine G and other phenazines and their evaluation as anti-methicillin-resistant Staphylococcus aureus agents” (Eur J Med Chem, 2017).

`N#Cc1cccc2nc3cccc(Br)c3nc12`: the MIC (usually the lowest concentration that inhibits growth of the organism) in [1] was over 128 µg/mL.
Turning to `COC(=O)c1cccc2nc3ccccc3nc12`, the MIC in assay [2] worked out at 128 µg/mL (≈ 537 µM).
In turn, `CN(C)C(=O)c1cccc2nc3c(/C=C/C(C)(C)O)cccc3nc12` showed an MIC in assay [1] of over 128 µg/mL. The outcome in assay [3] was Active.
Consider `CN(C)C(=O)c1cccc2nc3cccc(/C=C/C(C)(C)O)c3nc12`, for which the MIC in assay [1] was over 128 µg/mL.
Take `CS(=O)(=O)NC(=O)c1cccc2nc3cccc(Cl)c3nc12`: the result in [4], in assay [5], in [6] and in assay [7] was inactive. In addition, in assay [1], the MIC turned out to be 2 µg/mL (≈ 5.96 µM). Further, the outcome in assay [3] and in assay [9] was Active. For the same molecule, in assay [8], the IC50 (usually the concentration that gives 50% inhibition) is 193 µM.
In [1], `COC(=O)c1cccc2nc3cccc(/C=C/C(C)(C)O)c3nc12` had an MIC of 128 µg/mL (≈ 397 µM).
Take `O=C(O)c1cccc2nc3cccc(Cl)c3nc12`: it took 16 µg/mL (≈ 61.9 µM) to inhibit growth in assay [1] (MIC).
`O=C(O)c1cccc2nc3cccc(F)c3nc12`: the MIC in assay [1] came to 64 µg/mL (≈ 264 µM).
Still for that read-out and setting: with `CC(C)(O)/C=C/c1cccc2nc3c(C(=O)O)cccc3nc12` the figure was 128 µg/mL (≈ 415 µM).
In assay [1], `CS(=O)(=O)NC(=O)c1cccc2nc3cccc(Br)c3nc12` registered an MIC of 4 µg/mL (≈ 10.5 µM). The IC50 in [8] is 118 µM.
In [1], `NC(=O)c1cccc2nc3cccc(F)c3nc12` had an MIC of over 128 µg/mL.
Same read-out and setting: to `O=C(O)c1cccc2nc3c(Br)cccc3nc12` belongs 128 µg/mL (≈ 422 µM).
On the same count and under the same terms, with `COC(=O)c1cccc2nc3cccc(Br)c3nc12` the figure was 128 µg/mL (≈ 404 µM).
Still for that read-out and setting: to `O=C(O)c1cccc2nc3cc(Br)ccc3nc12` belongs 64 µg/mL (≈ 211 µM).
`O=C(O)c1cccc2nc3ccccc3nc12` [PHENAZINE-1-CARBOXYLIC ACID]: inhibition of growth in assay [2] (MIC) required 64 µg/mL (≈ 285 µM).
In assay [1], `O=C(O)c1cccc2nc3cccc(Br)c3nc12` registered an MIC of 32 µg/mL (≈ 106 µM). For the same molecule, the IC50 in assay [8] turned out to be 345 µM.
As for `CC(C)(O)CCc1cccc2nc3cccc(C(=O)O)c3nc12`, the MIC in assay [1] was found to be 64 µg/mL (≈ 206 µM).
On the same count and under the same terms, to `COC(=O)c1cccc2nc3c(/C=C/C(C)(C)O)cccc3nc12` belongs 128 µg/mL (≈ 397 µM).
The same measure, in the same setting: to `COC(=O)c1cccc2nc3c(Br)cccc3nc12` belongs over 128 µg/mL.
`NC(=O)c1cccc2nc3ccccc3nc12` displayed an MIC in assay [2] of 64 µg/mL (≈ 287 µM).
Molecule `CN(C)C(=O)c1cccc2nc3cccc(Br)c3nc12` gave an MIC in [1] of over 128 µg/mL.
In the case of `CC(C)(O)/C=C/c1cccc2nc3cccc(C(=O)O)c3nc12`, the outcome in [4], in assay [5], in assay [6] and in [7] was inactive. The molecule further showed an MIC in assay [1] of 32 µg/mL (≈ 104 µM). Also, the result in assay [3] and in assay [9] was Active. For the same molecule, the IC50 in assay [8] was 306 µM.
With `Cc1cccc2nc3cccc(C(=O)O)c3nc12`, the minimal inhibitory concentration (MIC) in [1] was determined as 32 µg/mL (≈ 134 µM).
In assay [1], `CC(C)(O)/C=C/c1cccc2nc3cccc(C#N)c3nc12` had an MIC of 128 µg/mL (≈ 442 µM).
The same measure, in the same setting: to `COC(=O)c1cccc2nc3cccc(C)c3nc12` belongs 64 µg/mL (≈ 254 µM).
